Test results from ChEMBL document CHEMBL4732020, “The modulatory role of sulfated and non-sulfated small molecule heparan sulfate-glycomimetics in endothelial dysfunction: absolute structural clarification, molecular docking and simulated dynamics, SAR analyses and ADMET studies” (RSC Med Chem, 2021).

What was measured:
[1] = Chemical stability of compound; type: physicochemical
HepG2 [2] = assay: Antioxidant activity in human HepG2 cells assessed as decrease in FFA-induced oxidatively stress by measuring NO production using DAF-2 by H2DCFDA dye based fluorescence assay relative to control; type: functional; parameters: concentration or dose not given beside the values
How it was run: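 Palmitate (100 µmol/L)-BSA stressed HepG2 with glycomimetics 1 µmol/L (3 h co-treatment or 12 h pretreatment). For NO: L-arginine 100 µmol/L for 5 min at 37 °C, DAF-2 0.1 µmol/L for 2 min, then A23187 for 30 min; ex 485/em 540 nm, autofluorescence subtracted. L-NAME 100 µmol/L in some runs. ROS: CM-H2DCFDA 10 µmol/L, 30 min, 37 °C, ex 490/em 540 nm.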

[3] = target: T1, Nitric oxide synthase 3 (Homo sapiens) (UniProt P29474); assay: Induction of eNOS phosphorylation in FFA-induced oxidatively stress human HepG2 cells by Western blot analysis relative to control; parameters: concentration or dose not given beside the values
T1 sequence (whole entry): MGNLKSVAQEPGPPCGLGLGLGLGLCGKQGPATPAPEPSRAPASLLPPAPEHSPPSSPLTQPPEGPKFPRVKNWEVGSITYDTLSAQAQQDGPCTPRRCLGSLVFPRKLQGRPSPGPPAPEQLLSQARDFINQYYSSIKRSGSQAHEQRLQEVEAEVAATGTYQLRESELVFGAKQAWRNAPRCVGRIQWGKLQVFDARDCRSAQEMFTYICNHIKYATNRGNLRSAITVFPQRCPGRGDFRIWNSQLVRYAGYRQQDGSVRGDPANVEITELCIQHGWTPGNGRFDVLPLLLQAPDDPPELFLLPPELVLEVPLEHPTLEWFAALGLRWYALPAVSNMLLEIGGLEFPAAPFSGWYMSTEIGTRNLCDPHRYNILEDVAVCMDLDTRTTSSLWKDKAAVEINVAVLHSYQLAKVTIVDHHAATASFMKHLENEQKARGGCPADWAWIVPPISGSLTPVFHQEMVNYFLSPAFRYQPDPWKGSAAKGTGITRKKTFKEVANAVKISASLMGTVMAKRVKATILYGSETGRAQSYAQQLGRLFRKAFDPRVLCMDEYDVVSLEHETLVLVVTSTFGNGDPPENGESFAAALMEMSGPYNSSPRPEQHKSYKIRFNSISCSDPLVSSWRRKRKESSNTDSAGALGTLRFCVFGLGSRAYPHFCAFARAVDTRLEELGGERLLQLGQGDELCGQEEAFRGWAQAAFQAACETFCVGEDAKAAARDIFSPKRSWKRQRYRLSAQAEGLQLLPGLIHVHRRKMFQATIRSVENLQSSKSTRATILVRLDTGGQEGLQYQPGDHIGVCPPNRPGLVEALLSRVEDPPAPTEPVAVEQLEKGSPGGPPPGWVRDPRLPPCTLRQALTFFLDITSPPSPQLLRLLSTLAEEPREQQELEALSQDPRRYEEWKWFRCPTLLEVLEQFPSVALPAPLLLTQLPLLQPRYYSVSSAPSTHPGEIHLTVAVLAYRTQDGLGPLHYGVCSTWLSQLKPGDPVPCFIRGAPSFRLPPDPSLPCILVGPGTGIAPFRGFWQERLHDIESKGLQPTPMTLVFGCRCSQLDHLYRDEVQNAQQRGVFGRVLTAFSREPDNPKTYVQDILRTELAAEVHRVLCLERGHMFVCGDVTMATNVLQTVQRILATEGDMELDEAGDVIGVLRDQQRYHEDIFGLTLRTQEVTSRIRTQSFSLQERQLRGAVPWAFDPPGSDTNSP
How it was run: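 HepG2 stressed with palmitate 100 µmol/L-BSA plus glycomimetics 1 µmol/L. Lysed in RIPA, 30 µg protein by SDS-PAGE onto PVDF. Blocked 1 h in 5% milk/TBS-T; rabbit anti-phospho-eNOS overnight at 4 °C, HRP secondary 1 h at RT, ECL detection. Signal quantified by densitometry.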

[4] = Metabolic stability in rat liver microsomes assessed as intrinsic clearance at 3 uM measured up to 45 mins in presence of NADPH by LC-MS/MS analysis; type: ADME, Microsome; conditions: read-out: CLH
How it was run: (§1)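 Pooled liver microsomes 0.5 mg/mL protein in 0.1 M phosphate pH 7.4 with compound 3 µM (0.25% DMSO), prewarmed at 37 °C. Started with NADPH 1 mM; sampled at 0, 5, 15, 30, 45 min into methanol. Minus-NADPH control at 45 min; single incubations. t½ = 0.693/k; CLint = V×0.693/t½ in µL/min/mg protein.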

HepG2 [5] = assay: Antioxidant activity in human HepG2 cells assessed as decrease in FFA-induced NADPH oxidase activity by lucigenin-enhanced chemiluminescence based scintillation counting method relative to control; type: functional
How it was run: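 HepG2 cells given FFA-BSA (palmitate 100 µmol/L) with glycomimetics 1 µmol/L for 3 h, or 12 h pretreatment then 3 h palmitate. Homogenized in 20 mmol/L H2KPO4/1 mmol/L EDTA with protease inhibitors. 50 µg protein with NADPH 100 µmol/L and lucigenin 5 µmol/L; luminescence over 200 s. Basal activity subtracted; expressed as RLU/min/µg protein.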

[6] = Metabolic stability in rat liver microsomes assessed as half life at 3 uM measured up to 45 mins in presence of NADPH by LC-MS/MS analysis; type: ADME, Microsome; how it was run: as §1
HepG2 (Homo sapiens) = assay: Cytotoxicity against HepG2 cells assessed as reduction in cell viability incubated for 72 hrs by MTT assay; conditions: hepg2, 72 h
[7] = Metabolic stability in mouse liver microsomes assessed as intrinsic clearance at 3 uM measured up to 45 mins in presence of NADPH by LC-MS/MS analysis; type: ADME, Microsome; conditions: read-out: CLH; how it was run: as §1
HepG2 [8] = assay: Cytotoxicity against human HepG2 cells assessed as reduction in cell viability incubated for 72 hrs by MTT assay; type: cell-based; conditions: hepg2, 72 h
How it was run: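 HepG2 plated 24 h before dosing. Compound at 8 concentrations in triplicate, serially diluted in 0.5% DMSO growth medium, for 72 h. MTT loaded 1 h before end; solubilised in DMSO, read at 570 nm. Significance limits come from vehicle wells. Minimum effective concentration taken from the lowest concentration exceeding significance; AC50 fitted when dose-response is clear.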

[9] = Metabolic stability in mouse liver microsomes assessed as half life at 3 uM measured up to 45 mins in presence of NADPH by LC-MS/MS analysis; type: ADME, Microsome; how it was run: as §1
HepG2 [10] = assay: Antioxidant activity in human HepG2 cells assessed as decrease in FFA-induced ROS production after 24 hrs by ethidium/DAPI based fluorescence assay relative to control; type: functional
How it was run: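 Cells in serum-free DMEM with 2% fatty-acid-free BSA or palmitate-BSA (100 µmol/L) plus glycomimetics (1 or 10 µmol/L) for 24 h. Then 10 µmol/L dihydroethidium in Hepes-buffered solution for 30 min, DAPI 0.3 µmol/L counterstain. Fluorescence microscopy with constant imaging settings; ROS taken as ethidium/DAPI fluorescence ratio.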

[11] = Kinetic solubility of compound in PBS at pH 7.4 incubated for 2 hrs by turbidometric analysis; type: physicochemical; conditions: read-out: Kinetic_solubility
How it was run: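 DMSO solutions diluted 1 in 100 into 0.01 M PBS pH 7.4 (final 1% DMSO) to give 1–100 µM; 7 replicate wells. Incubated 2 h at 37 °C, absorbance read at 620 nm. Solubility estimated as the concentration raising absorbance above vehicle.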

[12] = target: Voltage-gated inwardly rectifying potassium channel KCNH2 (Homo sapiens, UniProt Q12809); assay: Inhibition of recombinant human ERG expressed in CHO cells at -80 mV holding potential by automated patch clamp method; type: cell-based
How it was run: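 hERG-CHO cells on automated IonWorks patch clamp at room temperature. Extracellular DPBS pH 7.2, HEPES-buffered intracellular solution, amphotericin B perforation. Compounds typically at 0.008–25 µM (5-fold steps, final DMSO 0.25%), 300 s exposure, 4 replicate wells. Response is post/pre current ×100; IC50 from Hill fit.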

Sequence of Voltage-gated inwardly rectifying potassium channel KCNH2 (Q12809 whole entry): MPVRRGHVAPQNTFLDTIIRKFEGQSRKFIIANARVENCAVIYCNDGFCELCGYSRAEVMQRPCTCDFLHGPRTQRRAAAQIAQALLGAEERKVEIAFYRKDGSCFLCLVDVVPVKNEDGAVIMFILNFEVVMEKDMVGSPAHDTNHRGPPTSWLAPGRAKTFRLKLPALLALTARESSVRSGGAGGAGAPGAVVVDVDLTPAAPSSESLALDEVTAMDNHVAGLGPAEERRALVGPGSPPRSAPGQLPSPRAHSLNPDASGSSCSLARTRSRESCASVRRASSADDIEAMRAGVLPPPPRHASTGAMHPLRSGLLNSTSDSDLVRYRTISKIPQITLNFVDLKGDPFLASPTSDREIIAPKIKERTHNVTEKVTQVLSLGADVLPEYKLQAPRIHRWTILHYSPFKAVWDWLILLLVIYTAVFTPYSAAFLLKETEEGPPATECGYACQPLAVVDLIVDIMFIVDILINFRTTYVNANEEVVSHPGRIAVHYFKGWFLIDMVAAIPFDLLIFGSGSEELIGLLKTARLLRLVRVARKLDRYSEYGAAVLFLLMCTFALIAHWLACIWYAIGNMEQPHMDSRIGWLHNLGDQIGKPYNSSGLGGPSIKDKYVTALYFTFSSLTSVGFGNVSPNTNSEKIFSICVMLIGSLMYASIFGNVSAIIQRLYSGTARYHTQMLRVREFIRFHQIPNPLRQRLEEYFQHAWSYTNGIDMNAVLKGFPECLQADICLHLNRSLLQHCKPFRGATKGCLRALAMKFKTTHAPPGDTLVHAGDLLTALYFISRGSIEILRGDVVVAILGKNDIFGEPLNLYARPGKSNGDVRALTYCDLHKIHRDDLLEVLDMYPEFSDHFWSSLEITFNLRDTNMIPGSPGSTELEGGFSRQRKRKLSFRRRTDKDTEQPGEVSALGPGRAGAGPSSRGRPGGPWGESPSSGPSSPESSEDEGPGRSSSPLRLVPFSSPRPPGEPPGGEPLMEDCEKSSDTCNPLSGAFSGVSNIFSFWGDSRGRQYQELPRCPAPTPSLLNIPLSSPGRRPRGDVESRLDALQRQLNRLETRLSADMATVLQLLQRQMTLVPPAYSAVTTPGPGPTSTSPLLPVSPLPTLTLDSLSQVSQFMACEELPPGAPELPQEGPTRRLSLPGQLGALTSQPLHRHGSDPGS

For `COC(=O)c1cc(OC[C@@H](COS(=O)(=O)[O-])OS(=O)(=O)[O-])ccc1OC[C@H](COS(=O)(=O)[O-])OS(=O)(=O)[O-].[Na+].[Na+].[Na+].[Na+]`, the Stabilty [1] was “Stable”, the Activity (HepG2 [2]) was 110% and the Activity [3] was 342%. The microsomal CLint at 3 µM [4] was 9.56 µL/min/mg, the “inhibition (INH)” value (HepG2 [5]) was 29% and the half-life at 3 µM [6] was 2.42 h. For the same molecule, the Activity (HepG2 (Homo sapiens)) was “Non-Toxic”, the microsomal CLint at 3 µM [7] was 0.755 µL/min/mg and the Activity (HepG2 [8]) was “Non-Toxic”. For the same molecule, the half-life at 3 µM [9] was 30.7 h, the “inhibition (INH)” value (HepG2 [10]) was 28% and the solubility kinetic at 2 h [11] was > 100 µM.
In the case of `COC(=O)c1cc(OC[C@H](COS(=O)(=O)[O-])OS(=O)(=O)[O-])ccc1OC[C@@H](COS(=O)(=O)[O-])OS(=O)(=O)[O-].[Na+].[Na+].[Na+].[Na+]`, the Stabilty [1] is reported as “Stable”, the Activity (HepG2 [2]) is reported as 62% and the IC50 [12] is reported as > 25 µM. The Activity [3] was 318%, the microsomal CLint at 3 µM [4] was 0.649 µL/min/mg and the “inhibition (INH)” value (HepG2 [5]) was 31%. The half-life at 3 µM [6] was 35.7 h, the Activity (HepG2 (Homo sapiens)) was “Non-Toxic” and the microsomal CLint at 3 µM [7] was 2.88 µL/min/mg. For the same molecule, the Activity (HepG2 [8]) was “Non-Toxic”, the half-life at 3 µM [9] was 8.03 h and the “inhibition (INH)” value (HepG2 [10]) was 29%. For the same molecule, the solubility kinetic at 2 h [11] was > 100 µM.
For `COC(=O)c1cc(OC[C@H](O)CO)ccc1OC[C@@H](O)CO` (mixture of isomers), the Activity (HepG2 [2]) was 46%, the Activity [3] was 286% and the “inhibition (INH)” value (HepG2 [5]) was 26%. For the same molecule, the “inhibition (INH)” value (HepG2 [10]) was 36%.
In the case of `O=C([O-])c1cc(OC[C@@H](O)CO)ccc1OC[C@H](O)CO.[Na+]` (mixture of isomers), the Activity (HepG2 [2]) is reported as 52%, the Activity [3] is reported as 294% and the “inhibition (INH)” value (HepG2 [5]) is reported as 27%. For the same molecule, the “inhibition (INH)” value (HepG2 [10]) was 19%.
For `COC(=O)c1cc(OC[C@H](COS(=O)(=O)[O-])OS(=O)(=O)[O-])ccc1OCCCCOS(=O)(=O)[O-].[Na+].[Na+].[Na+]`, the Stabilty [1] was “Stable”, the Activity (HepG2 [2]) was 52% and the Activity [3] was 613%. The “inhibition (INH)” value (HepG2 [5]) was 31%, the Activity (HepG2 (Homo sapiens)) was “Non-Toxic” and the Activity (HepG2 [8]) was “Non-Toxic”. For the same molecule, the “inhibition (INH)” value (HepG2 [10]) was 23%.
With `COC(=O)c1cc(OC[C@@H](COS(=O)(=O)[O-])OS(=O)(=O)[O-])ccc1OCCCCOS(=O)(=O)[O-].[Na+].[Na+].[Na+]` the Stabilty [1] was “Stable”, the Activity (HepG2 [2]) was 63% and the Activity [3] was 397%. The “inhibition (INH)” value (HepG2 [5]) was 27%, the Activity (HepG2 (Homo sapiens)) was “Non-Toxic” and the Activity (HepG2 [8]) was “Non-Toxic”. For the same molecule, the “inhibition (INH)” value (HepG2 [10]) was 39%.
With `O=C([O-])c1cc(OC[C@H](O)CO)ccc1OC[C@@H](O)CO.[Na+]` (mixture of isomers) the Activity (HepG2 [2]) was 41%, the Activity [3] was 312% and the “inhibition (INH)” value (HepG2 [5]) was 21%. For the same molecule, the “inhibition (INH)” value (HepG2 [10]) was 23%.
